Data reported in ChEMBL document CHEMBL4732188, “SARs of a novel series of s-triazine compounds targeting vimentin to induce methuotic phenotype” (Eur J Med Chem, 2021).
The source made the active and inactive calls. No cut-off for these calls is given here.

Tests used:
U-87 MG = assay: Antiproliferative activity against human U87 cells assessed as reduction in cell growth incubated for 4 days by cell-titer glo assay; assay type: functional, cell-based, U-87MG ATCC; details: 96 h
Procedure, shortened: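 Cells grown in RPMI1640 with 10% FBS, 2 mM glutamine and penicillin-streptomycin at 37 °C, 5% CO₂. Viability read as ATP by CellTiter-Glo luminescence. IC50 as mean ± SD from triplicate experiments.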

U-87MG ATCC [1] = assay: Induction of vacuolization in human U87 cells at 1 uM by microscopic analysis
U-87MG ATCC [2] = assay: Induction of vacuolization in human U87 cells at 31.6 nM incubated for 4 days by microscopic analysis; assay type: functional, cell-based; details: time 4.0 day
Procedure, shortened: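 Cytoplasmic vacuolization was first screened visually by microscope in U87 cells treated with each compound at 1. Positive compounds were then titrated down to 0.01. Each was scored by its minimal effective concentration: 5 if vacuoles were significant at 10 nM, 4 at 31.6 nM, and so on downward.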

Vimentin (Homo sapiens) = Vimentin (Homo sapiens) (UniProt P08670); assay: Binding affinity to vimentin in human U87 cells at 100 nM incubated for 2 hrs by MALDI-MS/MS analysis; assay type: cell-based
Procedure, shortened: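 Live U87 cells treated with the alkyne photoaffinity probe at 100 nM (DMSO control), then UV irradiated (315-385 nm, 30 min) through the flask bottom. Lysed in Hepes buffer pH 7.5 and click-reacted with biotin-N₃ (1 mM CuSO₄, 1 mM TCEP). Streptavidin-agarose enrichment, 10% SDS-PAGE separation, then LC-MS/MS identification.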

U-87MG ATCC [3] = assay: Induction of methuosis in human U87 cells assessed as macropinocytosis by measuring cytoplasmic vacuolization at 10 nM incubated for 24 hrs by […] staining based confocal microscopic analysis; assay type: functional, cell-based
Procedure, shortened: (§1)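 U87 cells were cultured in RPMI1640 with 10% FBS at 37 °C, 5% CO₂, and compound-treated for 24 h across 0.01-10. Cytoplasmic vacuolization was imaged by microscopy, with time-lapse confocal tracking of vesicle movement, vacuole fusion, cell rounding and disintegration. Macropinocytic origin was checked by lucifer yellow uptake and by staining with ER and Golgi markers.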

U-87MG ATCC [4] = assay: Induction of methuosis in human U87 cells assessed as increase in accumulation of small vesicles at 10 nM measured after 24 hrs by […] staining based microscopic analysis; assay type: functional, cell-based; procedure, shortened: as §1
U-87MG ATCC [5] = assay: Induction of methuosis in human U87 cells assessed as increase in size of cytoplasmic vacuoles at 10 nM measured after 24 hrs by […] staining based microscopic analysis; assay type: functional, cell-based; procedure, shortened: as §1
U-87MG ATCC [6] = assay: Induction of methuosis in human U87 cells assessed as increase in number of cytoplasmic vacuoles at 10 nM measured after 24 hrs by […] staining based microscopic analysis; assay type: functional, cell-based; procedure, shortened: as §1
U-87MG ATCC [7] = assay: Induction of methuosis in human U87 cells assessed as rounded cytoplasmic vacuoles at 10 nM measured after 24 hrs by […] staining based microscopic analysis; assay type: functional, cell-based; procedure, shortened: as §1
U-87MG ATCC [8] = assay: Induction of methuosis in human U87 cells assessed as increase in intracellular vacuolization in para nuclear region at 10 nM measured < 2 hrs by microscopic analysis; assay type: functional, cell-based; details: time hrs <2
U-87MG ATCC [9] = assay: Induction of methuosis in human U87 cells assessed as disintegrated cytoplasmic vacuoles at 10 nM measured after 24 hrs by […] staining based microscopic analysis; assay type: functional, cell-based; procedure, shortened: as §1
HCT-15 = assay: Induction of vacuolization in human HCT-15 cells at 100 nM by microscopic analysis; assay type: functional, cell-based
NCI-H522 = assay: Induction of vacuolization in human NCI-H522 cells at 100 nM by microscopic analysis; assay type: functional, cell-based
SK-MEL-28 = assay: Induction of vacuolization in human SK-MEL-28 cells at 100 nM by microscopic analysis; assay type: functional, cell-based
HepG2 = assay: Induction of vacuolization in human HepG2 cells at 100 nM by microscopic analysis; assay type: functional, cell-based
LNCaP = assay: Induction of vacuolization in human LNCaP cells at 100 nM by microscopic analysis; assay type: functional, cell-based
OVCAR-3 = assay: Induction of vacuolization in human OVCAR-3 cells at 100 nM by microscopic analysis; assay type: functional, cell-based

Sequence of Vimentin (Homo sapiens) (P08670 whole entry): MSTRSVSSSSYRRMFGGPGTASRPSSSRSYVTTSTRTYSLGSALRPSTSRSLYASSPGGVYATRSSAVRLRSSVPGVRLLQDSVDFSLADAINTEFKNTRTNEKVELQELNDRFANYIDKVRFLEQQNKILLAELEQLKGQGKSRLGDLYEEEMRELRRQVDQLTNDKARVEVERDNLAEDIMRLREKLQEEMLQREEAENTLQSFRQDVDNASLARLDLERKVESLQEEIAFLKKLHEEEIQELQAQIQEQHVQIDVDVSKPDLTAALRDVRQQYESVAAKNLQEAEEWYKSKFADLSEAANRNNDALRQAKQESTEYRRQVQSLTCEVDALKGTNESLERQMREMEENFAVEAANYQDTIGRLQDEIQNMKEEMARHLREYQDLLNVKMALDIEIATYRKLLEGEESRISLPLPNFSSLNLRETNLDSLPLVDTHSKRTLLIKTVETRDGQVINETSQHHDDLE

Question: How did the IC50 (U-87 MG) turn out when `O=C(Nc1ccc(Cl)cc1)Nc1cccc(Nc2nc(/C=C/c3cccc([N+](=O)[O-])c3)nc(N3CCOCC3)n2)c1` was run?
Answer: 3660 nM

Question: And the Activity (U-87MG ATCC [1])?
Answer: inactive

Question: What does the source list for `O=C(Nc1ccc(Cl)cc1)Nc1cccc(Nc2nc(/C=C/c3cccc(Cl)c3)nc(N3CCOCC3)n2)c1`?
Answer: IC50 (U-87 MG): 2200 nM; Activity (U-87MG ATCC [1]): inactive

Question: What does the source list for `C#CCCC1(CCNC(=O)c2ccc(NC(=O)Nc3ccc(Nc4nc(/C=C/c5ccccc5)nc(N5CCOCC5)n4)cc3)cc2)N=N1`?
Answer: Activity (U-87MG ATCC [2]): Active; Activity (Vimentin (Homo sapiens)): Active

Question: Which IC50 (U-87 MG) does the source give for `CN1CCN(c2nc(/C=C/c3cccc([N+](=O)[O-])c3)nc(Nc3ccc(NC(=O)Nc4ccc(Cl)cc4)cc3)n2)CC1` here?
Answer: 1210 nM

Question: What about the Activity (U-87MG ATCC [1]) of the same compound?
Answer: inactive

Question: For `O=C(Nc1ccc(Cl)cc1)Nc1ccc(Nc2nc(/C=C/c3ccccc3)nc(N3CCOCC3)n2)cc1`, which IC50 (U-87 MG) is on record?
Answer: 4790 nM

Question: And the Activity (U-87MG ATCC [3])?
Answer: Active

Question: What about the Activity (U-87MG ATCC [4]) of the same compound?
Answer: Active

Question: What about the Activity (U-87MG ATCC [2]) of the same compound?
Answer: Active

Question: What about the Activity (U-87MG ATCC [5]) of the same compound?
Answer: Active

Question: And the Activity (U-87MG ATCC [6])?
Answer: Active

Question: What about the Activity (U-87MG ATCC [7]) of the same compound?
Answer: Active

Question: What about the Activity (U-87MG ATCC [8]) of the same compound?
Answer: Active

Question: And the Activity (U-87MG ATCC [1])?
Answer: Active

Question: What about the Activity (U-87MG ATCC [9]) of the same compound?
Answer: Active

Question: For `O=C(Nc1ccc(Nc2nc(/C=C/c3ccccc3)nc(N3CCOCC3)n2)cc1)Nc1ccc(C(=O)NCCN2CCOCC2)cc1`, which IC50 (U-87 MG) is on record?
Answer: 550 nM

Question: What about the Activity (U-87MG ATCC [1]) of the same compound?
Answer: Active

Question: `O=C(Nc1ccc(Cl)cc1)Nc1ccc(Nc2nc(/C=C/c3cccc([N+](=O)[O-])c3)nc(N3CC(O)C3)n2)cc1` was tested. Which IC50 (U-87 MG) did it give?
Answer: 1320 nM

Question: What about the Activity (U-87MG ATCC [1]) of the same compound?
Answer: inactive

Question: What does the source list for `O=C(Nc1ccc(Cl)cc1)Nc1ccc(Nc2nc(/C=C/c3cccc([N+](=O)[O-])c3)nc(N3CCCC3)n2)cc1`?
Answer: IC50 (U-87 MG): 4470 nM; Activity (U-87MG ATCC [1]): inactive

Question: How did the IC50 (U-87 MG) turn out when `O=C(Nc1ccc(F)cc1)Nc1ccc(Nc2nc(/C=C/c3ccccc3)nc(N3CCOCC3)n2)cc1` was run?
Answer: 4750 nM

Question: And the Activity (U-87MG ATCC [1])?
Answer: Active

Question: With `O=C(Nc1ccc(Nc2nc(/C=C/c3ccccc3)nc(N3CCOCC3)n2)cc1)Nc1ccc(C(=O)NCCN2CCCC2)cc1` as the compound, how does the IC50 (U-87 MG) read?
Answer: 1430 nM

Question: What about the Activity (U-87MG ATCC [1]) of the same compound?
Answer: Active

Question: `CN1CCN(C(=O)c2ccc(NC(=O)Nc3ccc(Nc4nc(/C=C/c5ccccc5)nc(N5CCOCC5)n4)cc3)cc2)CC1` was tested. Which IC50 (U-87 MG) did it give?
Answer: 230 nM

Question: What about the Activity (U-87MG ATCC [1]) of the same compound?
Answer: Active

Question: Which IC50 (U-87 MG) does the source give for `O=C(Nc1ccc(Cl)cc1)Nc1ccc(Nc2nc(/C=C/c3cccc([N+](=O)[O-])c3)nc(N3CCOCC3)n2)cc1` here?
Answer: 1710 nM

Question: What about the Activity (HCT-15) of the same compound?
Answer: Active

Question: And the Activity (NCI-H522)?
Answer: Active

Question: What about the Activity (SK-MEL-28) of the same compound?
Answer: Active

Question: What about the Activity (HepG2) of the same compound?
Answer: Active

Question: And the Activity (LNCaP)?
Answer: Active

Question: And the Activity (OVCAR-3)?
Answer: Active

Question: And the Activity (U-87MG ATCC [1])?
Answer: Active

Question: What does the source list for `O=C(Nc1ccc(Nc2nc(/C=C/c3ccccc3)nc(N3CCOCC3)n2)cc1)Nc1ccc(C(=O)NCCN2CCCCC2)cc1`?
Answer: IC50 (U-87 MG): 1110 nM; Activity (U-87MG ATCC [1]): Active

Question: What does the source list for `O=C(Nc1ccc(F)cc1)Nc1ccc(Nc2nc(/C=C/c3ccc(Cl)cc3)nc(N3CCOCC3)n2)cc1`?
Answer: IC50 (U-87 MG): 2500 nM; Activity (U-87MG ATCC [1]): Active

Question: With `O=C(Nc1ccc(F)cc1)Nc1ccc(Nc2nc(/C=C/c3cccc(Cl)c3)nc(N3CCOCC3)n2)cc1` as the compound, how does the IC50 (U-87 MG) read?
Answer: 1330 nM

Question: And the Activity (U-87MG ATCC [1])?
Answer: Active

Question: `CN(C)C(=O)c1ccc(NC(=O)Nc2ccc(Nc3nc(/C=C/c4ccccc4)nc(N4CCOCC4)n3)cc2)cc1` was tested. Which IC50 (U-87 MG) did it give?
Answer: 530 nM

Question: What about the Activity (U-87MG ATCC [1]) of the same compound?
Answer: Active

Question: How did the IC50 (U-87 MG) turn out when `CN(C)c1nc(/C=C/c2cccc([N+](=O)[O-])c2)nc(Nc2ccc(NC(=O)Nc3ccc(Cl)cc3)cc2)n1` was run?
Answer: 5120 nM

Question: What about the Activity (U-87MG ATCC [1]) of the same compound?
Answer: inactive

Question: What does the source list for `O=C(Nc1ccc(Cl)cc1)Nc1cccc(Nc2nc(/C=C/c3ccccc3)nc(N3CCOCC3)n2)c1`?
Answer: IC50 (U-87 MG): 1000 nM; Activity (U-87MG ATCC [1]): inactive

Question: Which results are given for `CN(C)CCCNC(=O)c1ccc(NC(=O)Nc2ccc(Nc3nc(/C=C/c4ccccc4)nc(N4CCOCC4)n3)cc2)cc1`?
Answer: IC50 (U-87 MG): 2310 nM; Activity (U-87MG ATCC [1]): Active

Question: What does the source list for `CN(C)CCNC(=O)c1ccc(NC(=O)Nc2ccc(Nc3nc(/C=C/c4ccccc4)nc(N4CCOCC4)n3)cc2)cc1`?
Answer: IC50 (U-87 MG): 2480 nM; Activity (U-87MG ATCC [1]): Active

Question: `CC1CCN(C(=O)c2ccc(NC(=O)Nc3ccc(Nc4nc(/C=C/c5ccccc5)nc(N5CCOCC5)n4)cc3)cc2)CC1` was tested. Which IC50 (U-87 MG) did it give?
Answer: 870 nM

Question: And the Activity (U-87MG ATCC [1])?
Answer: Active

Question: With `O=C(Nc1ccc(Nc2nc(/C=C/c3ccc(Cl)cc3)nc(N3CCOCC3)n2)cc1)Nc1cccc(F)c1` as the compound, how does the IC50 (U-87 MG) read?
Answer: 4410 nM

Question: What about the Activity (U-87MG ATCC [1]) of the same compound?
Answer: Active

Question: `O=C(Nc1ccc(F)cc1)Nc1ccc(Nc2nc(/C=C/c3cccc([N+](=O)[O-])c3)nc(N3CCOCC3)n2)cc1` was tested. Which IC50 (U-87 MG) did it give?
Answer: 1110 nM

Question: What about the Activity (U-87MG ATCC [1]) of the same compound?
Answer: Active
